Reference: paper PMC3717983 (Journal of medicinal chemistry, 2013)
Where “and” joins values, the source holds several entries; their conditions need not be identical. Identical values can stand only once. Like-named read-outs stand apart in the source and are kept apart here. Marks after values point to notes of the source that are not given here.

How the values were obtained:
human α-thrombin [1] = target: T1, human α-thrombin (Homo sapiens, UniProt P00734); format: biochemical; settings: for HS (Hill slope) / logIC50: pH 7.4, 25 °C, Spectrozyme TH; for fold decrease in potency from 9a: ratio of IC50s
Water solubility = format: physicochemical; settings: devoid of any sulfate group
thrombin = thrombin (Homo sapiens, UniProt P00734); assay: Sequential inhibition of thrombin by 9a and PPACK; format: biochemical; settings: PPACK added following inhibition by 9a (Figure S10)
human α-thrombin [2] = target: T1, human α-thrombin; format: biochemical
Summary of the method: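 Human α-thrombin (5 nM) was preincubated with fixed test compound concentrations (0–9.90 μM), either overnight at 25 °C or 2 h at 37 °C, in 20 mM Tris-HCl pH 7.4 with 100 mM NaCl, 2.5 mM CaCl2 and 0.1% PEG8000. Initial rates of Spectrozyme TH hydrolysis (2–80 μM) were read at 405 nm, at under 10% substrate consumption. Standard Michaelis-Menten fit gave KM and VMAX.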

human α-thrombin [3] = target: T1, human α-thrombin; assay: Thrombin inhibition by 9a in presence of exosite 1 or exosite 2 ligands; format: biochemical
[4] = target: recombinant wild-type thrombin (rWT) (Homo sapiens, UniProt P00734); assay: Inhibition of recombinant thrombin, S2238 hydrolysis assay; format: biochemical; settings: overnight 25 °C
Summary of the method: (§1)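 Recombinant wild-type and Ala-mutant thrombins were made in […] form by PCR mutagenesis, expressed in BHK cells, HPC4 immunoaffinity-purified and activated. Active-site concentration came from amidolytic assay and antithrombin titration. Enzyme (1.5–7.5 nM final) was incubated with test compound overnight at 25 °C in pH 7.4 Tris buffer. S2238 was added and initial rate read at 405 nm. At least 9–10 concentrations were fitted by logistic equation for apparent IC50, HS, Y0 and YM. Mutant IC50 is expressed relative to recombinant wild type.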

R93A thrombin = R93A thrombin (Homo sapiens, UniProt P00734, R452A); assay: as above; format: biochemical; settings: overnight 25 °C
Summary of the method: as §1

R97A thrombin = R97A thrombin (Homo sapiens, UniProt P00734, R456A); assay: as above; format: biochemical; settings: overnight 25 °C
Summary of the method: as §1

R101A thrombin = R101A thrombin (Homo sapiens, UniProt P00734, R461A); assay: as above; format: biochemical; settings: overnight 25 °C
Summary of the method: as §1

R126A thrombin = R126A thrombin (Homo sapiens, UniProt P00734, R486A); assay: as above; format: biochemical; settings: overnight 25 °C
Summary of the method: as §1

R165A thrombin = R165A thrombin (Homo sapiens, UniProt P00734, R533A); assay: as above; format: biochemical; settings: overnight 25 °C
Summary of the method: as §1

K169A thrombin = K169A thrombin (Homo sapiens, UniProt P00734, K537A); assay: as above; format: biochemical; settings: overnight 25 °C
Summary of the method: as §1

R173A thrombin = R173A thrombin (Homo sapiens, UniProt P00734, R541A); assay: as above; format: biochemical; settings: overnight 25 °C
Summary of the method: as §1

R175A thrombin = R175A thrombin (Homo sapiens, UniProt P00734, R543A); assay: as above; format: biochemical; settings: overnight 25 °C
Summary of the method: as §1

R233A thrombin = R233A thrombin (Homo sapiens, UniProt P00734, R608A); assay: as above; format: biochemical
Summary of the method: as §1

K235A thrombin = K235A thrombin (Homo sapiens, UniProt P00734, K610A); assay: as above; format: biochemical; settings: overnight 25 °C
Summary of the method: as §1

K236A thrombin = K236A thrombin (Homo sapiens, UniProt P00734, K611A); assay: as above; format: biochemical; settings: overnight 25 °C
Summary of the method: as §1

K240A thrombin = K240A thrombin (Homo sapiens, UniProt P00734, K615A); assay: as above; format: biochemical; settings: overnight 25 °C
Summary of the method: as §1

human plasma [5] = assay: Human plasma clotting assay, activated partial thromboplastin time; format: biochemical
Summary of the method: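 APTT on a fibrometer using a one-stage recalcification assay. Citrated human plasma, test compound or vehicle, and pre-warmed 0.2% ellagic acid were mixed and incubated 4 min. Clotting was started with 25 mM CaCl2 at 37 °C and clotting time recorded. Run in duplicate. A quadratic trend line gave the concentration that doubles APTT.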

human plasma [6] = assay: Human plasma clotting assay, prothrombin time; format: biochemical; settings: citrated human plasma
Summary of the method: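 PT on a fibrometer using a one-stage recalcification assay. Test compound or vehicle was mixed with citrated human plasma and incubated 30 s at 37 °C. Pre-warmed reconstituted thromboplastin was then added and clotting time recorded. Run in duplicate. A quadratic trend line gave the concentration that doubles PT.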

[7] = [9a] 0.63 μM, 2 hr incubation at 37°C
[8] = [9a] 0.63 μM, overnight incubation at 25°C
[9] = [9a] 1.53 μM, 2 hr incubation at 37°C
[10] = [9a] 1.80 μM, overnight incubation at 25°C
[11] = [9a] 3.60 μM, 2 hr incubation at 37°C
[12] = [9a] 3.60 μM, overnight incubation at 25°C
[13] = [9a] 9.90 μM, 2 hr incubation at 37°C
[14] = Heparin (UFH) 4.2 μM, overnight 25 °C
[15] = Heparin (UFH) 25.0 μM, overnight 25 °C
[16] = Heparin (UFH) 42.6 μM, overnight 25 °C
[17] = Hirugen peptide (HirP) 5 nM, overnight 25 °C
[18] = Hirugen peptide (HirP) 15 nM, overnight 25 °C
[19] = Octasaccharide H8 1.0 μM, overnight 25 °C
[20] = Octasaccharide H8 3.0 μM, overnight 25 °C
[21] = Octasaccharide H8 10 μM, overnight 25 °C
[22] = Octasaccharide H8 20 μM, overnight 25 °C
[23] = γ′-Fibrinogen peptide (FibP) 0.2 μM, overnight 25 °C
[24] = γ′-Fibrinogen peptide (FibP) 0.65 μM, overnight 25 °C
[25] = γ′-Fibrinogen peptide (FibP) 2.0 μM, overnight 25 °C
[26] = γ′-Fibrinogen peptide (FibP) 6.5 μM, overnight 25 °C

## C=CCOC(=O)c1c(C)oc2cc(OC)c(OCc3oc4cc(OC)c(OCc5oc6cc(OC)c(OS(=O)(=O)[O-])cc6c5C(=O)OCC)cc4c3C(=O)OCC)cc12.[Na+] [compound 13]
Human α-thrombin [1]
  HS (Hill slope): 3.5 ± 1.2
  logIC50: −4.51 ± 0.06
  fold decrease in potency from 9a: 46 fold

## CCOC(=O)c1c(COc2cc3c(C(=O)OCC)c(COc4cc5c(C(=O)O)c(C)oc5cc4OC)oc3cc2OC)oc2cc(OC)c(O)cc12 [compound 12]
Water solubility
  water solubility: fairly good water solubility

## CCOC(=O)c1c(C)oc2cc(OC)c(OCc3oc4cc(OC)c(OCc5oc6cc(OS(=O)(=O)[O-])c(OC)cc6c5C(=O)OCC)cc4c3C(=O)OCC)cc12.[Na+] [compound 23]
Human α-thrombin [1]
  HS (Hill slope): 1.2 ± 0.3
  logIC50: −3.81 ± 0.13

## N=C(N)NCCC[C@H](NC(=O)[C@@H]1CCCN1C(=O)[C@H](N)Cc1ccccc1)C(=O)CCl [PPACK, D-Phe-Pro-Arg-chloromethylketone]
thrombin
  thrombin activity after sequential inhibition: totally inactive

## CCOC(=O)c1c(C)oc2cc(OC)c(OCc3oc4cc(OC)c(OCc5oc6cc(OC)c(OS(=O)(=O)[O-])cc6c5C(=O)OC)cc4c3C(=O)OCC)cc12.[Na+] [9b]
Human α-thrombin [1]
  HS (Hill slope): 1.0 ^c
  logIC50: −5.69 ± 0.13

## CCOC(=O)c1c(C)oc2cc(OC)c(OCc3oc4cc(OC)c(OCc5oc6cc(OC)c(OCc7oc8cc(OC)c(OS(=O)(=O)[O-])cc8c7C(=O)OCC)cc6c5C(=O)OCC)cc4c3C(=O)OCC)cc12.[Na+] [compound 17]
Human α-thrombin [1]
  HS (Hill slope): 1.0 ^c
  logIC50: −3.80 ± 0.15
  fold decrease in potency from 9a: ~236 fold and 225 fold

## CCOC(=O)c1c(C)oc2cc(OC)c(OCc3oc4cc(OC)c(OCc5oc6cc(OC)c(OS(=O)(=O)[O-])cc6c5C(=O)OCCOC)cc4c3C(=O)OCC)cc12.[Na+] [9d]
Human α-thrombin [1]
  fold decrease in potency from 9a: > 500 fold

## CCOC(=O)c1c(C)oc2cc(OC)c(OCc3oc4cc(OC)c(OCc5oc6cc(OC)c(OS(=O)(=O)[O-])cc6c5C(=O)OC(C)(C)C)cc4c3C(=O)OCC)cc12.[Na+] [9c]
Human α-thrombin [1]
  HS (Hill slope): 2.1 ± 0.5
  logIC50: −3.78 ± 0.07

## CCOC(=O)c1c(C)oc2cc(OC)c(OCc3oc4cc(OC)c(OCc5oc6cc(OCC)c(OS(=O)(=O)[O-])cc6c5C(=O)OCC)cc4c3C(=O)OCC)cc12.[Na+] [9f]
Human α-thrombin [1]
  HS (Hill slope): 2.3 ± 1.2
  logIC50: −5.23 ± 0.11
  fold decrease in potency from 9a: 8.6 fold

## CCOC(=O)c1c(COc2cc3c(C(=O)O)c(C)oc3cc2OC)oc2cc(OC)c(OCc3oc4cc(OC)c(OS(=O)(=O)[O-])cc4c3C(=O)OCC)cc12.[Na+] [compound 14]
Human α-thrombin [1]; allyl ester to carboxylic acid
  fold reduction in potency from 13: 2 fold
Human α-thrombin [1]
  HS (Hill slope): 1.0 ^c
  logIC50: −4.18 ± 0.17

## CCOC(=O)c1c(C)oc2cc(OC)c(OCc3oc4cc(OC)c(OCc5oc6cc(OC)c(OS(=O)(=O)[O-])cc6c5C(=O)OCC)cc4c3C(=O)OCC)cc12.[Na+] [9a]
Human α-thrombin [1]
  logIC50: −6.17 ± 0.03
Human α-thrombin [2]; 25 °C
  reduction in KM and VMAX: 0.86–1.2 fold per μM
Human α-thrombin [2]; 37 °C
  reduction in KM and VMAX: 0.4–0.6 fold per μM
Human α-thrombin [2]; [9a] 0.36 μM, overnight incubation at 25°C
  Km: 11.1 ± 2.5 µM
Human α-thrombin [2]; [7]
  Km: 6.7 ± 2.3 µM
  VMAX: 72 ± 8 mAU/min
Human α-thrombin [2]; [8]
  Km: 7.7 ± 1.3 µM
  VMAX: 69 ± 3 mAU/min
Human α-thrombin [2]; [9]
  Km: 2.2 ± 0.8 µM
  VMAX: 30 ± 2 mAU/min
Human α-thrombin [2]; [10]
  Km: 3.2 ± 0.5 µM
  VMAX: 35 ± 1 mAU/min
Human α-thrombin [2]; [11]
  Km: 2.7 ± 0.6 µM
  VMAX: 25 ± 1 mAU/min
Human α-thrombin [2]; [12]
  Km: 3.1 ± 0.6 µM
  VMAX: 19 ± 1 mAU/min
Human α-thrombin [2]; [13]
  Km: 1.9 ± 0.6 µM
  VMAX: 15 ± 0.8 mAU/min
Human α-thrombin [2]; both incubation conditions
  mechanism of thrombin inhibition: primarily uncompetitive
Human α-thrombin [3]; 0 μM competitor
  logIC50: −6.17 ± 0.03
  ΔY: 79 ± 9%
Human α-thrombin [3]; [14]
  HS: 2.2 ± 0.4
  ΔY: 71 ± 7%
Human α-thrombin [3]; Heparin (UFH) 12.8 μM, overnight 25 °C
  HS: 1.8 ± 0.2
Human α-thrombin [3]; [15]
  HS: 1.7 ± 0.2
  ΔY: 81 ± 10%
Human α-thrombin [3]; [16]
  HS: 1.2 ± 0.2
  ΔY: ~90 ^c %
Human α-thrombin [3]; Hirugen peptide (HirP) 3 nM, overnight 25 °C
  ΔY: 44 ± 2%
Human α-thrombin [3]; [17]
  HS: 2.4 ± 0.3
  ΔY: 46 ± 2%
Human α-thrombin [3]; [18]
  HS: 3.0 ± 0.7
  ΔY: 43 ± 1%
Human α-thrombin [3]; [19]
  HS: 2.3 ± 0.3
  ΔY: 58 ± 3%
Human α-thrombin [3]; [20]
  HS: 2.6 ± 0.6
  ΔY: 54 ± 4%
Human α-thrombin [3]; [21]
  HS: 2.8 ± 0.4
  ΔY: 50 ± 2%
Human α-thrombin [3]; [22]
  HS: 2.6 ± 0.5
  ΔY: 49 ± 2%
Human α-thrombin [3]; [23]
  HS: 2.4 ± 0.3
  ΔY: 73 ± 8%
Human α-thrombin [3]; [24]
  HS: 2.1 ± 0.3
  ΔY: 71 ± 8%
Human α-thrombin [3]; [25]
  HS: 3.3 ± 0.6
  ΔY: 67 ± 4%
Human α-thrombin [3]; [26]
  HS: 2.1 ± 0.6
  ΔY: 65 ± 7%
[4]
  HS: 3.4 ± 0.5 ^b
  ΔY: 49 ± 2%
R93A thrombin
  HS: 1.8 ± 0.3
  ΔY: 66 ± 6%
R97A thrombin
  HS: 2.6 ± 0.5
  ΔY: 47 ± 3%
R101A thrombin
  HS: 2.1 ± 0.6
  ΔY: 55 ± 6%
R126A thrombin
  HS: 1.8 ± 0.5
  ΔY: 65 ± 11%
R165A thrombin
  HS: 1.1 ± 0.3
  ΔY: 61 ± 8%
K169A thrombin
  HS: 2.1 ± 0.2
  ΔY: 59 ± 3%
R173A thrombin
  HS: 2.4 ± 0.7
  ΔY: 62 ± 8%
R175A thrombin
  ΔY: 37 ± 3%
R233A thrombin; Arg233Ala thrombin
  fold loss in potency (defect) vs recombinant wild-type: ~ 3 fold
R233A thrombin; R233A, overnight 25 °C
  ΔY: 44 ± 2%
K235A thrombin
  ΔY: 50 ± 1%
K236A thrombin
  HS: 3.0 ± 0.3
  ΔY: 52 ± 1%
K240A thrombin
  HS: 2.3 ± 0.4
  ΔY: 49 ± 3%
Human plasma [5]; LMWLs from ref 15
  times less potent in plasma anticoagulation than sulfated LMWLs: 10 times
Human plasma [5]; citrated human plasma
  concentration required for a 2-fold increase in APTT: 139 µM
Human plasma [6]
  concentration required for a 2-fold increase in PT: 568 µM

## CCOC(=O)c1c(C)oc2cc(OC)c(OCc3oc4cc(OC)c(OCc5oc6cc(OC(C)C)c(OS(=O)(=O)[O-])cc6c5C(=O)OCC)cc4c3C(=O)OCC)cc12.[Na+] [9g]
Human α-thrombin [1]
  logIC50: ~ −4.0 ^d
  fold decrease in potency from 9a: 148 fold
